Measured values from ChEMBL document CHEMBL1156888, “The first low microM SecA inhibitors” (Bioorg Med Chem, 2010).
Activity calls are given as the source filed them. The calls are words filed in the database; no cut-off is given here.

How the values were obtained:
Escherichia coli [1] = experiment: Inhibition of Escherichia coli SecA N-terminal fragment EcN68 assessed as phosphate release at 5 uM by Malachite green assay
In short: (§1)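 ATPase of truncated E. coli SecA N68 (lacks C-terminal regulatory domain), 2.25 µg per reaction, with 2 mM ATP in 50 mM Tris-HCl pH 7.6, 20 mM KCl, 20 mM NH4Cl, 1 mM DTT, 2 mM Mg(OAc)2, 10% DMSO. Run at 40 °C for 20 min, stopped with malachite green then citric acid, 40 min at room temperature, A660 read. Activity remaining expressed as percent of compound-free control. At least triplicate, SEM.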

[2] = Inhibition of Escherichia coli SecA N-terminal fragment EcN68 assessed as phosphate release by Malachite green assay
In short: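 Truncated SecA lacking the C-terminal regulatory domain (2.25 µg) in 50 µL with 2 mM ATP, 50 mM Tris-HCl pH 7.6, 20 mM KCl, 20 mM NH4Cl, 1 mM DTT, 2 mM Mg(OAc)2, 10% DMSO; 40 °C, 20 min. Stopped with malachite green then 34% citric acid; 40 min room temperature, A660. Percent remaining ATPase versus no-compound controls; at least triplicate.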

Escherichia coli [3] = experiment: Inhibition of Escherichia coli SecA N-terminal fragment EcN68 assessed as phosphate release at 30 uM by Malachite green assay; in short: as §1
[4] = Inhibition of Escherichia coli full length SecA assessed as phosphate release by Malachite green assay
In short: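 Full-length SecA (5 µg) in 50 µL with 2 mM ATP, 50 mM Tris-HCl pH 7.6, 20 mM KCl, 20 mM NH4Cl, 1 mM DTT, 2 mM Mg(OAc)2, 10% DMSO; 40 °C, 40 min. Stopped with malachite green then 34% citric acid; 40 min room temperature, A660. Activity as percent of no-compound controls; at least triplicate.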

Escherichia coli [5] = experiment: Inhibition of Escherichia coli SecA N-terminal fragment EcN68 assessed as phosphate release at 100 uM by Malachite green assay; in short: as §1
Escherichia coli [6] = experiment: Antimicrobial activity against wild type Escherichia coli MC4100 after 10 to 12 hrs; assay type: functional, organism-based
In short: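 E. coli K-12 wild-type strain MC4100. Log-phase cells (OD600 ~0.5 to 1.0) diluted to OD600 0.05, compounds added from 100% DMSO stocks, final 5% DMSO. Cultured with shaking at 37 °C, 1050 rpm, for 10 to 12 h.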

Escherichia coli [7] = experiment: Antimicrobial activity against permeability mutant Escherichia coli NR698 after 10 to 12 hrs; assay type: functional, organism-based
In short: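 Outer-membrane-permeable MC4100 imp4213 mutant; log-phase cells (OD600 ~0.5–1.0) diluted to OD600 0.05, compounds added from 100% DMSO stocks, cultures with 5% DMSO final, shaken at 37 °C, 1050 rpm, 10–12 h.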

Row | SMILES | inhibition (Escherichia coli [3]) | inhibition (Escherichia coli [5]) | further results
1 | N#Cc1c(-c2ccc(Br)cc2)nc(SCc2ccc(CSC3=NC(=O)C(C#N)C(c4ccc(Br)cc4)=N3)cc2)[nH]c1=O (stereo not drawn) | Active | Active | inhibition (Escherichia coli [1]): Active; IC50 [2]: 2 µM; IC50 [4]: 20 µM
2 | CCc1ccc(-c2nc(SCc3ccccc3)[nH]c(=O)c2C#N)cc1 | Active |  | 
3 | Cc1cccc(NC(=O)c2c(-c3c(Cl)cccc3Cl)noc2C)c1 |  | inactive | 
4 | Clc1ccc2nc(SCc3ccc(CSc4nc5ccc(Cl)cc5s4)cc3)sc2c1 |  | Active | 
5 | Clc1ccc2oc(SCc3ccc(CSc4nc5cc(Cl)ccc5o4)cc3)nc2c1 |  | Active | 
6 | N#Cc1c(-c2cccc3ccccc23)nc(SCc2ccc(CSC3=NC(=O)C(C#N)C(c4cccc5ccccc45)=N3)cc2)[nH]c1=O (stereo not drawn) | Active | Active | inhibition (Escherichia coli [1]): Active
7 | N#Cc1c(-c2ccc(-c3ccccc3)cc2)nc(SCc2ccc(CSC3=NC(=O)C(C#N)C(c4ccc(-c5ccccc5)cc4)=N3)cc2)[nH]c1=O (stereo not drawn) | Active | Active | inhibition (Escherichia coli [1]): Active; IC50 [2]: 2 µM; MIC (Escherichia coli [6]): inactive; IC50 [4]: 50 µM
8 | N#Cc1c(-c2cccc3ccccc23)nc(SCc2ccccc2)[nH]c1=O | Active |  | 
9 | Cc1ccc(C2=NC(SCc3ccc(CSc4nc(-c5ccc(C)cc5)c(C#N)c(=O)[nH]4)cc3)=NC(=O)C2C#N)cc1 (stereo not drawn) | Active | Active | inhibition (Escherichia coli [1]): Active
10 | Cc1onc(-c2c(Cl)cccc2Cl)c1C(=O)Nc1ccc(F)c(Cl)c1 |  | inactive | 
11 | Cc1onc(-c2c(F)cccc2Cl)c1C(=O)Nc1ccc(Sc2ccccc2)nc1Sc1ccccc1 |  | Active | 
12 | Cc1onc(-c2c(Cl)cccc2Cl)c1C(=O)N1CCSCC1 |  | inactive | 
13 | CC(C)c1ccc(-c2nc(SCc3ccccc3)[nH]c(=O)c2C#N)cc1 | Active |  | 
14 | Cc1onc(-c2c(Cl)cccc2Cl)c1C(=O)NCc1cccc(Br)c1 |  | inactive | 
15 | Cc1ccc(NC(=O)c2c(-c3c(Cl)cccc3Cl)noc2C)c(C)c1 |  | inactive | 
16 | Cc1onc(-c2c(Cl)cccc2Cl)c1C(=O)N1CCOCC1 |  | inactive | 
17 | Cc1ccccc1NC(=O)c1c(-c2c(Cl)cccc2Cl)noc1C |  | inactive | IC50 [4]: 60 µM
18 | N#Cc1c(-c2ccc(-c3ccccc3)cc2)nc(SCc2ccccc2)[nH]c1=O | Active |  | MIC (Escherichia coli [6]): inactive; MIC (Escherichia coli [7]): Active

Row | SMILES | inhibition (Escherichia coli [3]) | inhibition (Escherichia coli [5]) | further results
19 | N#Cc1c(-c2ccccc2)nc(SCc2ccc(CSC3=NC(=O)C(C#N)C(c4ccccc4)=N3)cc2)[nH]c1=O (stereo not drawn) | Active | Active | 
20 | Cc1cc(NC(=O)c2c(-c3c(Cl)cccc3Cl)noc2C)ccc1Br |  | inactive | 
21 | CCc1ccc(C2=NC(SCc3ccc(CSc4nc(-c5ccc(CC)cc5)c(C#N)c(=O)[nH]4)cc3)=NC(=O)C2C#N)cc1 (stereo not drawn) | Active | Active | inhibition (Escherichia coli [1]): Active
22 | N#Cc1c(-c2ccc(Br)cc2)nc(SCc2ccccc2)[nH]c1=O | Active |  | 
23 | Cc1onc(-c2c(Cl)cccc2Cl)c1C(=O)NC1CCC(C)CC1 (stereo not drawn) |  | inactive | 
24 | Cc1onc(-c2c(Cl)cccc2Cl)c1C(=O)Nc1ccccc1F |  | inactive | 
25 | O=[N+]([O-])c1ccc2oc(SCc3ccc(CSc4nc5cc([N+](=O)[O-])ccc5o4)cc3)nc2c1 |  | Active | 
26 | CC(C)c1ccc(C2=NC(SCc3ccc(CSc4nc(-c5ccc(C(C)C)cc5)c(C#N)c(=O)[nH]4)cc3)=NC(=O)C2C#N)cc1 (stereo not drawn) | Active | Active | inhibition (Escherichia coli [1]): Active
27 | COc1ccc(C2=NC(SCc3ccc(CSc4nc(-c5ccc(OC)cc5)c(C#N)c(=O)[nH]4)cc3)=NC(=O)C2C#N)cc1 (stereo not drawn) | Active | Active | 
28 | Cc1onc(-c2c(Cl)cccc2Cl)c1C(=O)Nc1cccc(Cl)c1 |  | inactive | 
29 | c1ccc2oc(SCc3ccc(CSc4nc5ccccc5o4)cc3)nc2c1 |  | Active | 
30 | Cc1ccc2oc(SCc3ccc(CSc4nc5cc(C)ccc5o4)cc3)nc2c1 |  | Active | 
31 | Cc1onc(-c2c(Cl)cccc2Cl)c1C(=O)N1CCCCC1 |  | inactive | 
32 | Cc1cccc(C2=NC(SCc3ccc(CSc4nc(-c5cccc(C)c5)c(C#N)c(=O)[nH]4)cc3)=NC(=O)C2C#N)c1 (stereo not drawn) | Active | Active | 
33 | Cc1onc(-c2c(Cl)cccc2Cl)c1C(=O)NCc1ccccc1Br |  | inactive | 
34 | O=[N+]([O-])c1cccc2oc(SCc3ccc(CSc4nc5c([N+](=O)[O-])cccc5o4)cc3)nc12 |  | Active | 
35 | Cc1onc(-c2c(Cl)cccc2Cl)c1C(=O)NC1CCCCC1 |  | inactive | 
